Laboratory results taken from ChEMBL document CHEMBL1156352, “New antiviral cassane furanoditerpenes from Caesalpinia minax” (J Nat Prod, 2001).
In brackets after ≈: the same amount, converted by molar mass.

System: not listed separately
Assay: Cytotoxicity against human Hep2 cells
Format: cell-based, HEp-2
Details: read-out: LC50 (the source's name)

With `CC(=O)O[C@@H]1[C@@H]2[C@H](Cc3occc3[C@@]2(C)O)[C@@]2(C)[C@@H](OC(C)=O)CCC(C)(C)[C@]2(O)[C@H]1OC(C)=O` [CAESALMIN E] as the molecule, how does the CC50 read?
The CC50 was 165 µg/mL (≈ 335 µM).

With `CC(=O)O[C@@H]1[C@@H]2[C@H](Cc3occc3[C@]2(C)O)[C@@]2(C)[C@@H](OC(C)=O)CCC(C)(C)[C@]2(O)[C@H]1OC(C)=O` [CAESALMIN D] as the molecule, how does the CC50 read?
The CC50 was 182 µg/mL (≈ 370 µM).

For `CC[C@H](/C=C/[C@@H](C)[C@H]1CC[C@H]2[C@@H]3CC=C4C[C@@H](O)CC[C@]4(C)[C@H]3CC[C@]12C)C(C)C` [STIGMASTEROL], which CC50 is on record?
Its CC50 is 137 µg/mL (≈ 331 µM).

Which CC50 does the source give for `CC1(C)CC[C@H](O)[C@]2(C)[C@H]3Cc4occc4[C@H]4C(=O)O[C@@H](C[C@@]12O)[C@@H]43` [CAESALMIN G] here?
The CC50 was 44.7 µg/mL (≈ 129 µM).

For `C=C1c2ccoc2C[C@H]2[C@H]1[C@@H](OC(C)=O)[C@H](OC(C)=O)[C@@]1(O)C(C)(C)CC[C@H](OC(C)=O)[C@]21C` [CAESALAMIN C], which CC50 is on record?
Its CC50 is 196 µg/mL (≈ 414 µM).

Which CC50 does the source give for `CO[C@]1(C)c2ccoc2C[C@H]2C1[C@@H](OC(C)=O)[C@H](OC(C)=O)[C@@]1(O)C(C)(C)CC[C@H](OC(C)=O)[C@]21C` (stereo partly drawn) [CAESALMIN F] here?
Its CC50 is 136 µg/mL (≈ 269 µM).

System: not listed separately
Assay: Therapeutic index, ratio of TC50 for human Hep2 cells to IC50 for Parainfluenza virus type 3
Format: cell-based, HEp-2
Details: read-out: TI
How it was run: (§1)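 Run in 96-well plates on Hep-2 cell monolayers, with ribavirin as positive control and an untreated infection control. Para3 virus suspension was added and CPE was scored under an inverted microscope. IC50 was the concentration that reduced CPE by 50% relative to virus control. TC50 was the concentration giving 50% cytotoxic effect.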

With `CC(=O)O[C@@H]1[C@@H]2[C@H](Cc3occc3[C@@]2(C)O)[C@@]2(C)[C@@H](OC(C)=O)CCC(C)(C)[C@]2(O)[C@H]1OC(C)=O` [CAESALMIN E] as the molecule, how does the selectivity ratio read?
The selectivity ratio was 16.

Which selectivity ratio does the source give for `CC(=O)O[C@@H]1[C@@H]2[C@H](Cc3occc3[C@]2(C)O)[C@@]2(C)[C@@H](OC(C)=O)CCC(C)(C)[C@]2(O)[C@H]1OC(C)=O` [CAESALMIN D] here?
The selectivity ratio was 19.1.

For `CC[C@H](/C=C/[C@@H](C)[C@H]1CC[C@H]2[C@@H]3CC=C4C[C@@H](O)CC[C@]4(C)[C@H]3CC[C@]12C)C(C)C` [STIGMASTEROL], which selectivity ratio is on record?
Its selectivity ratio is 3.6.

For `CC1(C)CC[C@H](O)[C@]2(C)[C@H]3Cc4occc4[C@H]4C(=O)O[C@@H](C[C@@]12O)[C@@H]43` [CAESALMIN G], which selectivity ratio is on record?
Its selectivity ratio is 3.

With `C=C1c2ccoc2C[C@H]2[C@H]1[C@@H](OC(C)=O)[C@H](OC(C)=O)[C@@]1(O)C(C)(C)CC[C@H](OC(C)=O)[C@]21C` [CAESALAMIN C] as the molecule, how does the selectivity ratio read?
The selectivity ratio was 23.9.

Which selectivity ratio does the source give for `CO[C@]1(C)c2ccoc2C[C@H]2C1[C@@H](OC(C)=O)[C@H](OC(C)=O)[C@@]1(O)C(C)(C)CC[C@H](OC(C)=O)[C@]21C` (stereo partly drawn) [CAESALMIN F] here?
Its selectivity ratio is 17.5.

System: Human respirovirus 3
Assay: Antiviral activity against Parainfluenza virus type 3 infected in human Hep2 cells assessed as inhibition of virus-induced cytopathogenic effect
Format: functional, organism-based
Details: Human respirovirus 3, HEp-2
How it was run: as §1

With `CC(=O)O[C@@H]1[C@@H]2[C@H](Cc3occc3[C@@]2(C)O)[C@@]2(C)[C@@H](OC(C)=O)CCC(C)(C)[C@]2(O)[C@H]1OC(C)=O` [CAESALMIN E] as the molecule, how does the IC50 read?
Its IC50 is 10.3 µg/mL (≈ 20.9 µM).

Which IC50 does the source give for `CC(=O)O[C@@H]1[C@@H]2[C@H](Cc3occc3[C@]2(C)O)[C@@]2(C)[C@@H](OC(C)=O)CCC(C)(C)[C@]2(O)[C@H]1OC(C)=O` [CAESALMIN D] here?
Its IC50 is 9.6 µg/mL (≈ 19.5 µM).

Which IC50 does the source give for `CC[C@H](/C=C/[C@@H](C)[C@H]1CC[C@H]2[C@@H]3CC=C4C[C@@H](O)CC[C@]4(C)[C@H]3CC[C@]12C)C(C)C` [STIGMASTEROL] here?
The IC50 was 37.5 µg/mL (≈ 90.9 µM).

For `CC1(C)CC[C@H](O)[C@]2(C)[C@H]3Cc4occc4[C@H]4C(=O)O[C@@H](C[C@@]12O)[C@@H]43` [CAESALMIN G], which IC50 is on record?
Its IC50 is 14.8 µg/mL (≈ 42.7 µM).

Which IC50 does the source give for `C=C1c2ccoc2C[C@H]2[C@H]1[C@@H](OC(C)=O)[C@H](OC(C)=O)[C@@]1(O)C(C)(C)CC[C@H](OC(C)=O)[C@]21C` [CAESALAMIN C] here?
Its IC50 is 8.2 µg/mL (≈ 17.3 µM).

For `CO[C@]1(C)c2ccoc2C[C@H]2C1[C@@H](OC(C)=O)[C@H](OC(C)=O)[C@@]1(O)C(C)(C)CC[C@H](OC(C)=O)[C@]21C` (stereo partly drawn) [CAESALMIN F], which IC50 is on record?
Its IC50 is 7.8 µg/mL (≈ 15.4 µM).
